This is a sample that favours compounds with a hit; in the whole collection about 3.3% have one here.
SENP8 block-1 – blocks the human protease SENP8. inhibition, % at 10 µM. 330,000 compounds, 1.2% hits. Q96LD8. purified SENP8, Z-RLRGG-aminoluciferin cleavage, luminescence; in the data active = inhibition above about 50%
Target sequence (Q96LD8 whole entry, looked up): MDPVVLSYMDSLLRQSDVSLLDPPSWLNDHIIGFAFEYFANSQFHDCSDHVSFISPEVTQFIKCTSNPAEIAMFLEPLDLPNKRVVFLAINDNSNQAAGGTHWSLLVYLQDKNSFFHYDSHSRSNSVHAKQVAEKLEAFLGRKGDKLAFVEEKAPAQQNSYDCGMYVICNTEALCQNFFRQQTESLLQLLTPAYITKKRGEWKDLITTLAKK
SENP8 block-2 – SENP8 (human) protease inhibition; Q96LD8; recombinant SENP8, Nedd8 substrate fluorescence; inhibition, % at 20 µM; 360,000 compounds, 0.64% hits; in the data active = inhibition mostly above about 40%, no sharp cut-off; inactive = mostly below about 27%
NRP1-CendR mod – modulators of CendR peptide binding to human neuropilin-1. FAM-RPARPAR peptide binding to NRP-1, fluorescence polarization. inhibition, % at 25 µM. 360,000 compounds, 0.85% hits. AID 602438;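 active = inhibition or corrected inhibition above about 18%, plus a signal ratio from 0.5 to 1.5, limit read from the data, passing the limit was not always enough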
SENP7 block – SENP7 protease inhibition; inhibition, % at 5 µM; recombinant SENP7, Z-RLRGG-aminoluciferin luminescence, 40 min; Q9BQF6; 330,000 compounds, 1.5% hits;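 active = inhibition above about 50% at the single test dose, limit read from the data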;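 note: plate controls were DMSO with enzyme for no effect and no enzyme buffer wells for full effect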
Target sequence (Q9BQF6 706-1050 limits assumed): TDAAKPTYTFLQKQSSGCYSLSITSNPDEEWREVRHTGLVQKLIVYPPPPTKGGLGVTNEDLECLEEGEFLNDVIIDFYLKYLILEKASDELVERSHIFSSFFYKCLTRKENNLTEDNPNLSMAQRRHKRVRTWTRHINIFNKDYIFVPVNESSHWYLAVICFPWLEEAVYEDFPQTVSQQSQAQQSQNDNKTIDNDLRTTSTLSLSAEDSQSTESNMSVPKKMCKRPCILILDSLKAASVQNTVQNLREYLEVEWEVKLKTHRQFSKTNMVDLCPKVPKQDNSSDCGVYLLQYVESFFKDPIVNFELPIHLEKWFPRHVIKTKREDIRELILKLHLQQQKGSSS
SENP6 inh – inhibitors of human SENP6 protease; 330,000 compounds, 1.8% hits; inhibition, % at 10 µM; Q9GZR1; Recombinant SENP6 catalytic domain, aminoluciferin luminescence; AID 2599;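 active = inhibition above about 50% at the single tested dose, limit read from the data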;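 note: plate controls were DMSO wells with enzyme for no effect and DMSO wells lacking enzyme for full effect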
SENP1 inh – blocks the human SENP1 SUMO protease catalytic domain; Q9P0U3; recombinant SENP1 catalytic domain, CyPet-SUMO1-YPet FRET cleavage; inhibition, % at 10 µM; 360,000 compounds, 0.21% hits; AID 624204;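 active = inhibition at least 30% at 10 µM, raw YFP signal under a set limit, fluorescence ratio 0.5 to 1.5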;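 note: 0% = enzyme with DMSO and 100% = no enzyme wells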
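Compound: 10 µM single point, 0.5% DMSO; Test system: hSENP1 catalytic domain, recombinant; Timing: 50 min reaction at room temperature; Technique: FRET, CFP and YFP emission; Control set: no-enzyme wells low, DMSO-plus-enzyme wells high control.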
SENP8 conf – human SENP8 inhibition, confirmed; Recombinant SENP8, Z-RLRGG-aminoluciferin luminescence, 60 min; 6,200 compounds, 40% hits; shares compounds with SENP7 block; inhibition, % at 12.5 µM;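 active = mean inhibition across replicates above about 50%, limit read from the data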
SENP6 conf – confirmation of human SENP6 protease inhibitors | shares compounds with SENP7 block | recombinant SENP6, Z-RLRGG-aminoluciferin luminescence | inhibition, % at 12.5 µM | 6,200 compounds, 58% hits
SENP7 confirm – human SENP7 inhibition, confirmed. shares compounds with SENP7 block. 6,200 compounds, 69% hits. inhibition, % at 12.5 µM. AID 488917. recombinant SENP7, Z-RLRGG-aminoluciferin luminescence, 40 min
Casp3 SENP sel – selectivity test for SENP inhibitors: human caspase-3 inhibition; AID 488918; shares compounds with SENP7 block; inhibition, % at 12.5 µM; purified caspase-3, Z-DEVD-aminoluciferin luminescence, 60 min; 6,200 compounds, 60% hits;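 active = mean inhibition above about 50%, limit read from the data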;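 note: plate controls were enzyme with DMSO for no effect and wells without caspase-3 for full effect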
SENP luc ctr – interferes with luciferase luminescence in SENP counter-screen | shares compounds with SENP7 block | Pre-incubated SENP8/Z-RLRGG-aminoluciferin, luciferase luminescence interference | inhibition, % at 12.5 µM | 6,200 compounds, 39% hits;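 active = mean inhibition above about 50% when retested at one dose, limit read from the data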;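 note: plate controls were DMSO wells with completed reaction for no effect and substrate without enzyme for full effect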
* marks the source's active call; other numbers are inactive results; x = no result given.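 Rule for the calls, unless noted: active = mean inhibition above about 50% in the one-dose retest (limit read from the data); inactive = the rest.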

SMILES	SENP8 block-1	SENP8 block-2	NRP1-CendR mod	SENP7 block	SENP6 inh	SENP1 inh	SENP8 conf	SENP6 conf	SENP7 confirm	Casp3 SENP sel	SENP luc ctr
Cc1ccc2nc(-c3ccc(NC(=O)c4ccco4)cc3)[nH]c2c1	-2	-148	-3	35	51*	1	11	10	64*	28	42
Cc1ccsc1C1NC(=O)c2c(sc3c2CCCC3)N1 (configuration not stated)	48	-241	-22	54*	74*	-20	32	68*	82*	53*	22
O=C(NCCc1ccccc1Cl)c1ccc2nc3ccccc3c(=O)n2c1	-1	-321	12	0	-14	-102	x	x	x	x	x
Cc1nn(Cc2ccccc2Cl)c(C)c1C(=O)NCc1ccco1	0	8	19	2	-2	-1	x	x	x	x	x
NNc1nc2sc3c(c2c(=O)n1Cc1ccccc1)CCC3	-1	6	-22	3	13	-22	x	x	x	x	x
Cc1ccccc1NC(=O)c1cccc(S(=O)(=O)Oc2ccc([N+](=O)[O-])cc2)c1	9	6	15	97*	-8	3	4	2	-1	-1	-2
CN(CC(=O)Nc1cc(C(F)(F)F)ccc1-n1cncn1)Cc1ccccc1N1CCOCC1	x	23	2	x	x	-1	x	x	x	x	x
O=C1/C(=C/c2ccccc2)CCC1C1CCCC1 (configuration not stated)	0	15	-2	64*	73*	1	4	6	22	29	23
CC(C)n1c(CNC(=O)c2ccccc2F)nnc1SCC(=O)NC1CCCCC1	x	0	-13	x	x	-11	x	x	x	x	x
Oc1ccccc1-c1cc(-c2ccc(F)cc2)n[nH]1	89*	5	-15	94*	94*	-1	94*	94*	100*	72*	80*
CC(C)(C)c1ccc(OCc2nc(-c3ccccn3)no2)c(Br)c1	18	18	-2	43	59*	-1	45	57*	74*	33	21
O=C(COc1ccc(Cl)cc1)Nc1cccc(-c2ccc(N3CCOCC3)nn2)c1	12	-6	-5	68*	54*	1	12	20	23	14	0
O=C(NCCOc1ccccc1)c1ccc2n[nH]nc2c1	50*	-2	-14	32	58*	0	68*	68*	87*	87*	72*
CC(C)c1ccc([C@@H]2O[C@H](C)CC3=C2C(=O)OC(C)(C)O3)cc1	x	7	-4	x	x	-1	x	x	x	x	x
O=C(NN=Cc1c(O)ccc2ccccc12)C1CC1	x	-5	-3	x	x	-85	x	x	x	x	x
Cc1ccc(-c2nnc(-c3ccccc3)o2)cc1	82*	-8	0	93*	92*	2	-7	80*	96*	86*	54*
COc1cc(/C=C2/C(=O)N(c3cccc(Br)c3)N=C2C)cc(OC)c1O	2	61*	-168	54*	-14	19	8	16	7	4	6
COc1cccc(/C=N/Nc2snc(SC)c2C#N)c1O	96*	-255	0	96*	99*	-25	95*	98*	100*	94*	79*
CCCn1c(=O)c(C(=O)NCc2ccccc2OC)c(O)c2ccccc21	6	-22	1	9	88*	1	9	5	3	0	4
O=C(NC(=S)/C(=C1\CCCCCN1)[N+](=O)[O-])c1ccccc1	57*	14	2	60*	60*	1	77*	71*	93*	74*	10
CC(=O)Oc1ccc2cc(-c3ccccc3)c(=O)oc2c1	86*	-297	4	85*	93*	-22	13	42	50*	48	35
Nc1c2c(nc3sc4c(c13)CCCC4)-c1ccccc1CC2	92*	-399	11	90*	92*	-11	20	93*	96*	82*	6
CC(C)NC(=O)CN1CCN(C(c2ccnc3ccccc23)c2nnnn2-c2ccc3c(c2)OCCO3)CC1 (configuration not stated)	x	-11	2	x	x	-2	x	x	x	x	x
CCCCCCn1c(=O)n2n(c1=O)[C@@H]1CN(S(=O)(=O)c3ccc(C)cc3)C[C@]1(O)[C@@H](OC(=O)Nc1cccs1)C2	x	-35	-10	x	x	1	x	x	x	x	x
O=C(NCc1ccccc1)c1ccc2c(=O)n(CC3CCCO3)c(=S)[nH]c2c1 (configuration not stated)	-2	9	-2	16	-8	-1	x	x	x	x	x
SMILES	SENP8 block-1	SENP8 block-2	NRP1-CendR mod	SENP7 block	SENP6 inh	SENP1 inh	SENP8 conf	SENP6 conf	SENP7 confirm	Casp3 SENP sel	SENP luc ctr
COc1ccccc1NS(=O)(=O)c1ccc(O)cc1	0	20	-3	13	-2	0	x	x	x	x	x
O=C1C=C(Nc2ccccc2)c2ccccc2C1=O	73*	-392	16	46	81*	-1	-8	87*	72*	21	-6
O=C(CSc1ccccn1)c1ccc(F)cc1	6	1	-2	4	23	4	x	x	x	x	x
O=C(NC1CCCCCC1)c1cc2ccccc2oc1=O	40	-136	10	56*	73*	-1	50*	60*	68*	63*	19
COc1cc(N=Nc2ccc3ccccc3c2)ccc1O	94*	6	4	95*	97*	2	94*	96*	101*	73*	94*
C=CCN(CC=C)Cc1cc(=O)oc2cc(C)c(C)cc12	x	-1	-14	x	x	2	x	x	x	x	x
O=C(N/N=C/c1cc2c(cc1Cl)OCO2)c1cccc(Br)c1	5	-139	10	48	51*	0	15	22	33	31	8
CCOC(=O)C1=C(COC(=O)CCCOc2ccccc2)NC(=O)NC1C (configuration not stated)	2	7	2	-4	-22	0	x	x	x	x	x

Compound activity (PubChem BioAssay)
